Measurements pooled from the literature.
Lines come from different studies, so protocols differ.
Target: G protein-coupled receptor kinase 4 (GRK4, Homo sapiens, UniProt P32298)

| Structure (SMILES) | test | setting | quantity | result |
| --- | --- | --- | --- | --- |
| C=CC(=O)N1CCC[C@@H](n2nc(-c3ccc(Oc4ccccc4)cc3)c3c(N)ncnc32)C1 | enzyme activity, inhibitor | 1 µM | inhibition | 3% |
| CC(C)S(=O)(=O)c1ccc2nccc(Nc3ccc4sc(C5CCCC5)nc4c3)c2c1 | enzyme activity, inhibitor | 1 µM | activity vs control | 112% |
| CN1CCN(C(=O)c2ccc(NC(=O)Nc3ccc(N(C)c4ccnc(Nc5ccc(CS(C)(=O)=O)cc5)n4)cc3)cc2)CC1 | binding | 1 µM | remaining binding | 4.5% |
| C[C@]1(O)CCCN(c2nc(Nc3ccc(S(=O)(=O)N[C@H]4CC[C@H](CN5CCN(c6ccc(C7CCC(=O)NC7=O)cc6F)CC5)CC4)cc3F)ncc2C(F)(F)F)C1 (stereo partly drawn) | binding, competition with immobilised ligand | 1 µM | remaining binding | 87% |
| CCCCC(=O)Nc1ccc(-c2ccc3ncn(CCC)c(=O)c3c2)cn1 | binding, competition with immobilised ligand | 0.5 µM | remaining binding | 93% |
| C1=C/COCc2cc(ccc2OCCN2CCCC2)Nc2nccc(n2)-c2cccc(c2)COC/1 | binding | 0.1 µM | remaining binding | 13% |
| C=CC(=O)N1CCC([C@@H]2CCNc3c(C(N)=O)c(-c4ccc(Oc5ccccc5)cc4)nn32)CC1 | enzyme activity, inhibitor | 1 µM | inhibition | 8% |
| Cc1ccc(NC(=O)c2ccnc(C(F)(F)F)c2)cc1-c1cc(OCCO)nc(N2CCOCC2)c1 | binding | 1 µM | remaining binding | 99% |
| CNS(=O)(=O)c1ccc(Nc2ncc(C(F)(F)F)c(N3CCC[C@](C)(O)C3)n2)c(C)c1 | binding, competition with immobilised ligand | 1 µM | remaining binding | 100% |
